Assay results published in ChEMBL document CHEMBL3108713, “Identification of ML251, a Potent Inhibitor of T. brucei and T. cruzi Phosphofructokinase” (ACS Med Chem Lett, 2014).
pEC50, pIC50, pKi: −log10 of the molar value. Activity calls are given as the source filed them. The rule behind the calls is not given here.

Experiments:
[1] = Aqueous kinetic solubility of the compound; assay type: physicochemical; conditions: buffer; read-out: Kinetic_solubility
[2] = Metabolic stability in human plasma assessed as compound remaining after 2 hrs; assay type: ADME, cell-free; conditions: read-out: Stability
[3] = target: T1, ATP-dependent 6-phosphofructokinase (Trypanosoma cruzi) (UniProt Q4E657); test: Inhibition of Trypanosoma cruzi PFK at 57 uM
T1 sequence (whole entry): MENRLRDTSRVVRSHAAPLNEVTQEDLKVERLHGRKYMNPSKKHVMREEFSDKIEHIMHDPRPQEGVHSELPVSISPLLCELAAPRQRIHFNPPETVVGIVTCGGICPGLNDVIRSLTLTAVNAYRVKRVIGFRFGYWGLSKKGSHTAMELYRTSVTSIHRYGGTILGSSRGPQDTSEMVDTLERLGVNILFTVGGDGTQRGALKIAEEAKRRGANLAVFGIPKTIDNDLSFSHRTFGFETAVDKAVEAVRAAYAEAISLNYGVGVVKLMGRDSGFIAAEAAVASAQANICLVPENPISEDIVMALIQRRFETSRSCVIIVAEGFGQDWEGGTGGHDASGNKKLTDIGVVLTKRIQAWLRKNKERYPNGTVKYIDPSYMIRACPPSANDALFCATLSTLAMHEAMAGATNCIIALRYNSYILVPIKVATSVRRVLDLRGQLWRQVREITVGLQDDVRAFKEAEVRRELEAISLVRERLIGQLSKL
Summary of the method: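 PFK activity is measured by coupling ADP production to ADP-Glo luciferase luminescence at end point. Percent inhibition is recorded at 57 μM, the highest concentration of the dose series, with at least 3 separate experiments averaged.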

[4] = target: T2, ATP-dependent 6-phosphofructokinase, muscle type (Oryctolagus cuniculus) (UniProt P00511); test: Inhibition of recombinant rabbit muscle PFK expressed in PFK-deficient Escherichia coli DF1020DE3 using ATP/fructose 6 phosphate as substrate at 1 uM; assay type: tissue-based; conditions: Muscle tissue
T2 sequence (whole entry): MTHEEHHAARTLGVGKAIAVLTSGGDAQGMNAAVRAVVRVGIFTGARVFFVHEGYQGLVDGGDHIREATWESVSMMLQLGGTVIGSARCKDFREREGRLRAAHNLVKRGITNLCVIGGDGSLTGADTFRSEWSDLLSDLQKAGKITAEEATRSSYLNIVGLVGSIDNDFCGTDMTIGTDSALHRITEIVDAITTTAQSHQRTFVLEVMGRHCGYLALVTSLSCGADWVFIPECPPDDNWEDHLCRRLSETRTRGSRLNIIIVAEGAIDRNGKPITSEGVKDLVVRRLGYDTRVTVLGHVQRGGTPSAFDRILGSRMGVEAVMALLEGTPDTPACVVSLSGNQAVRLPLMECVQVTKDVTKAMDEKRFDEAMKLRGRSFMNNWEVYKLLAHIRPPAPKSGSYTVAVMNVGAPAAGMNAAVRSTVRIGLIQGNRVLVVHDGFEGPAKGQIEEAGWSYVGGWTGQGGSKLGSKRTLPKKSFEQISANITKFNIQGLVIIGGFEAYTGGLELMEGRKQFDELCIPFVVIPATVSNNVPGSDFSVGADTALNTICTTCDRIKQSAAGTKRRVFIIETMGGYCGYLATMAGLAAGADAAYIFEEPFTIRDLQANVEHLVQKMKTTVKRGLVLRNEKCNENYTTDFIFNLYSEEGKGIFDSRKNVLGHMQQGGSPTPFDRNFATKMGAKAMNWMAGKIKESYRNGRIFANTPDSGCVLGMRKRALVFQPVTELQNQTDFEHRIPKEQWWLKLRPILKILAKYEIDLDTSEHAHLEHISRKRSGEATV

[5] = target: T3, ATP-dependent 6-phosphofructokinase (Trypanosoma brucei) (UniProt O15648); test: Inhibition of Trypanosoma brucei PFK-mediated ADP production using ATP/fructose-6-phosphate as substrate at 57 uM by luciferase based luminescence assay
T3 sequence (whole entry): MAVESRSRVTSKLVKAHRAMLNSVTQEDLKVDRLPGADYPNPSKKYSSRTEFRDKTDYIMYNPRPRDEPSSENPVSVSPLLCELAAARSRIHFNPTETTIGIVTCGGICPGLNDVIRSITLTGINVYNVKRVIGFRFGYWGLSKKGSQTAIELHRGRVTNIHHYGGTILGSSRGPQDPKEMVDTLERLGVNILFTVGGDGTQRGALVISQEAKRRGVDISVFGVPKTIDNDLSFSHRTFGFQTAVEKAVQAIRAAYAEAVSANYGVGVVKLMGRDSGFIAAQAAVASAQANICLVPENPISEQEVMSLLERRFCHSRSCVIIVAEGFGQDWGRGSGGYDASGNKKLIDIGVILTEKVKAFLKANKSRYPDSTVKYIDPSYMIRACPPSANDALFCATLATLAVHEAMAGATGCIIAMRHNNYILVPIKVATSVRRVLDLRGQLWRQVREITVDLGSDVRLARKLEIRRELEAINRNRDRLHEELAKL
Summary of the method: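 Recombinant T. brucei PFK; ADP formed by the enzyme is converted to a luminescent signal by a modified luciferase ADP-Glo detection, read at end point.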

[6] = target: T4, ATP-dependent 6-phosphofructokinase (Trypanosoma brucei, UniProt O15648); test: Inhibition of Trypanosoma brucei PFK-mediated ADP production using ATP/fructose-6-phosphate as substrate by luciferase based luminescence assay
T4 sequence (O15648 whole entry): T3 sequence (whole entry)
Summary of the method: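 Recombinant enzyme; ADP formed by PFK detected with modified luciferase (ADP-Glo) luminescent end-point in 1536-well format.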

[7] = target: T4, ATP-dependent 6-phosphofructokinase; test: Mixed type inhibition Trypanosoma brucei PFK using ATP as substrate by Line-weaver Burk plot analysis
Summary of the method: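 Coupled biochemical PFK assay titrating ATP at several inhibitor levels (0, 1.5, 12.5, 50, 100 nM), F6P held saturating at 2 mM; initial velocities analysed by Lineweaver–Burk transformation, Ki from secondary plots.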

[8] = target: T4, ATP-dependent 6-phosphofructokinase; test: Competitive inhibition Trypanosoma brucei PFK using fructose-6-phosphate as substrate by Line-weaver Burk plot analysis
Summary of the method: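 Coupled biochemical PFK assay titrating F6P at several inhibitor levels (0, 1.5, 12.5, 50, 100 nM), ATP held saturating at 0.5 mM; initial velocities analysed by Lineweaver–Burk transformation, Ki from secondary plots.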

[9] = Half life in rat liver microsomes; assay type: ADME
[10] = tested on: Trypanosoma brucei brucei; test: Antitrypanosomal activity against Trypanosoma brucei brucei Lister 427 assessed as cell viability at 1.3 to 33.3 ug/ml after 72 hrs by alamar blue assay; assay type: functional, organism-based
[11] = target: T5, ATP-dependent 6-phosphofructokinase (Trypanosoma cruzi, UniProt Q4E657); test: Inhibition of Trypanosoma cruzi PFK
T5 sequence (Q4E657 whole entry): T1 sequence (whole entry)

[12] = Metabolic stability in mouse plasma assessed as compound remaining after 2 hrs; assay type: ADME, cell-free; conditions: read-out: Stability
[13] = Cytotoxicity against human MRC5 cells assessed as intracellular ATP content after 72 hrs by Cell titer-Glo luminiscent assay; assay type: cell-based
[14] = tested on: Trypanosoma brucei brucei; test: Antitrypanosomal activity against Trypanosoma brucei brucei Lister 427 assessed as cell viability after 72 hrs by alamar blue assay; assay type: functional
[15] = Half life in mouse liver microsomes; assay type: ADME, Microsome
[16] = Half life in human liver microsomes; assay type: ADME

Row | SMILES | solubility kinetic [1] [µg/mL] | remaining at 2 h [2] [%] | inhibition [3] [%] | inhibition [4] | inhibition [5] [%] | pIC50 [6] | pKi [7] | pKi [8] | half-life [9] [h] | Activity [10] | pIC50 [11] | remaining at 2 h [12] [%] | CC50 at 72 h [13] [nM] | Activity [14] | pEC50 ([14]; Lister 427, 72 h, read-out: ED50 (the source's name)) | half-life [15] [h] | half-life [16] [h]
1 | O=C(Cc1ccc(F)c(Cl)c1)Nc1ccc(S(=O)(=O)Nc2nncs2)cc1 | > 81 | > 95 | > 80 | inactive | > 80 | 7.82 | 6.62 | 7.28 | > 0.5 | inactive | 6.76 | > 95 | > 46000 | – | – | – | –
2 | O=C(Cc1ccc(Cl)c(Cl)c1)Nc1ccc(S(=O)(=O)Nc2ccon2)cc1 | > 81 | > 95 | > 80 | – | > 80 | 6.43 | – | – | > 0.5 | – | 6.89 | > 95 | > 46000 | Dose-dependent effect | 4.79 | 3.85 | 5.5
